# According to ChEMBL document CHEMBL1136151, “Suzuki cross-coupling approaches to the synthesis of bioactive 3-substituted and 5-substituted-4-methoxy-6-methyl-2-pyrones” (Bioorg Med Chem Lett, 2003):
# Experiments:
# Thanatephorus cucumeris [1] = assay: Percent growth of Rhizoctonia solani after 72 hours of incubation; format: functional; parameters: concentration or dose not given beside the values
# How it was run: (§1)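 Fungal plate assay: pyrone dissolved in absolute EtOH at 10mg/mL and pipetted 2 cm offset from the centre of the plate containing the organism. EtOH alone served as control. Growth is recorded as percentage of the organism after 72 h and after 7 days of incubation.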
# Globisporangium ultimum [2] = assay: Percent growth of Pythium ultimum after 7 days of incubation; format: functional; parameters: concentration or dose not given beside the values; how it was run: as §1
# Candida albicans = assay: Antimicrobial activity against Candida albicans was determined after 48 hours of incubation; format: functional
# How it was run: (§2)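 Disk diffusion on yeast plates: cellulose disks carrying test compound, with an EtOH control. Incubation 48 h. The inhibition zone radius is recorded in mm.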
# Thanatephorus cucumeris [3] = assay: Percent growth of Rhizoctonia solani after 7 days of incubation; format: functional; parameters: concentration or dose not given beside the values; how it was run: as §1
# Bacillus subtilis = assay: Antimicrobial activity against Bacillus subtilis was determined after 96 hours of incubation; format: functional
# How it was run: (§3)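 Disk diffusion: cellulose disks loaded with test compound and placed on bacterial plates, with an EtOH control disk. Incubation 96 h. Read-out is the radius (mm) of the inhibition zone.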
# Botrytis cinerea [4] = assay: Percent growth of Botrytis cinerea after 7 days of incubation; format: functional; parameters: concentration or dose not given beside the values; how it was run: as §1
# Fusarium oxysporum [5] = assay: Percent growth of Fusarium oxysporum after 72 hours of incubation; format: functional; parameters: concentration or dose not given beside the values; how it was run: as §1
# Aspergillus niger [6] = assay: Percent growth of Aspergillus niger after 72 hours of incubation; format: functional; parameters: concentration or dose not given beside the values; how it was run: as §1
# Staphylococcus aureus = assay: Antimicrobial activity against Staphylococcus aureus was determined after 96 hours of incubation; format: functional; how it was run: as §3
# Aspergillus niger [7] = assay: Percent growth of Aspergillus niger after 7 days of incubation; format: functional; parameters: concentration or dose not given beside the values; how it was run: as §1
# Globisporangium ultimum [8] = assay: Percent growth of Pythium ultimum after 72 hours of incubation; format: functional; parameters: concentration or dose not given beside the values; how it was run: as §1
# Botrytis cinerea [9] = assay: Percent growth of Botrytis cinerea after 72 hours of incubation; format: functional; parameters: concentration or dose not given beside the values; how it was run: as §1
# [10] = tested on: Globisporangium mamillatum; assay: Percent growth of Pythium mammillatum after 7 days of incubation; format: functional; parameters: concentration or dose not given beside the values; how it was run: as §1
# [11] = tested on: Schizosaccharomyces pombe; assay: Antimicrobial activity against Schizosaccharomyces pombe was determined after 48 hours of incubation; format: functional; how it was run: as §2
# Escherichia coli = assay: Antimicrobial activity against Escherichia coli was determined after 96 hours of incubation; format: functional; how it was run: as §3
# Fusarium oxysporum [12] = assay: Percent growth of Fusarium oxysporum after 7 days of incubation; format: functional; parameters: concentration or dose not given beside the values; how it was run: as §1
# Saccharomyces cerevisiae = assay: Antimicrobial activity against Saccharomyces cerevisiae was determined after 48 hours of incubation; format: functional; how it was run: as §2
# [13] = tested on: Globisporangium mamillatum; assay: Percent growth of Pythium mammillatum after 72 hours of incubation; format: functional; parameters: concentration or dose not given beside the values; how it was run: as §1
# [14] = tested on: Globisporangium mamillatum; assay: Percent growth of Pythium mammillatum after 7 days of incubation; NT=Not tested; format: functional; how it was run: as §1
# A2780 = assay: In vitro growth inhibitory activity against A2780 human ovarium carcinoma cell line was determined; format: functional, cell-based
# How it was run: (§4)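 Cell growth inhibition measured in cultured tumour cells by MTT assay. IC50 derived from the growth inhibition.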
# K562 = assay: In vitro growth inhibitory activity against K562 human chronic myelogenous leukemia cell line was determined; format: functional, cell-based; how it was run: as §4
Compound,Growth (Thanatephorus cucumeris [1]) [%],Growth (Globisporangium ultimum [2]) [%],Activity (Candida albicans) [mm],Growth (Thanatephorus cucumeris [3]) [%],Activity (Bacillus subtilis) [mm],Growth (Botrytis cinerea [4]) [%],Growth (Fusarium oxysporum [5]) [%],Growth (Aspergillus niger [6]) [%],Activity (Staphylococcus aureus) [mm],Growth (Aspergillus niger [7]) [%],Growth (Globisporangium ultimum [8]) [%],Growth (Botrytis cinerea [9]) [%],Growth [10] [%],Activity [11] [mm],Activity (Escherichia coli) [mm],Growth (Fusarium oxysporum [12]) [%],Activity (Saccharomyces cerevisiae) [mm],Growth [13] [%],Growth [14] [%],other results
CCCCC/C=C/c1c(OC)cc(C)oc1=O,47,75,0,100,20,100,11,90,0,95,61,53,100,0,0,56,0,42,,
CCCCC/C=C/c1cc(C)oc(=O)c1,38,100,21,100,18,100,2,89,17,94,95,45,93,34,18,24,0,31,,
CCCC/C=C/c1c(OC)cc(=O)oc1C,41,100,18,93.4,17,100,7,68,15,>95,100,33,92,31,18,35,15,34,,
CCC/C=C/c1c(OC)cc(=O)oc1C,50,100,11,100,16,100,8,82,0,90,100,39,,20,17,35,10,43,100,
CCCCCC/C=C/c1c(OC)cc(C)oc1=O,53,100,0,100,18,100,11,89,0,95,100,60,100,0,0,60,0,25,,IC50 (A2780): 30.3 µM; IC50 (K562): 30.1 µM
CCCC/C=C/c1cc(C)oc(=O)c1,36,100,24,100,18,100,2,92,0,95,96,44,100,40,18,25,0,30,,
CCC/C=C/c1c(OC)cc(C)oc1=O,44,80,0,100,18,100,8,93,0,>95,67,56,100,13,21,48,0,43,,
CCCCCC/C=C/c1c(OC)cc(=O)oc1C,40,100,18,100,16,94,10,90,16,93,100,29,,22,14,46,0,22,90,IC50 (A2780): 26.9 µM; IC50 (K562): 33.3 µM
COc1cc(=O)oc(C)c1-c1ccc(C)cc1,61,,0,100,8,100,10,>90,0,>95,,49,,20,6,54,0,,100,
